We go through three molecules from publication PMC2760637 (Journal of molecular recognition : JMR, 2009).

*1 amine or outer side, *2 acyl side, *3 side chain or, on linkers, in order; H or OH if unused. Bridges are numbered along the chain shown (N, C = ends). [ ]: non-standard residue; d: D form. Tyr(OMe) = O-methyl-tyrosine, COc1ccc(C[C@H](N[*:1])C(=O)[*:2])cc1

Assay [1] relates to classical pathway of complement activation. Description: Complement inhibition assay. It is filed as biochemical. In a few lines: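 Classical-pathway activation was triggered by antigen–antibody complexes formed on the ELISA plate: an albumin-coated plate bound by a polyclonal anti-ovalbumin antibody. C3b deposited in the presence of the test peptide was detected by ELISA. Percent inhibition was plotted against peptide concentration and fitted to a logistic dose-response function to derive IC50.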

The target of assay [2] is complement C3 (Homo sapiens) (UniProt P01024). The assay is described as follows: ITC. Particulars: cited from earlier work.
The target of assay [3] is complement C3 (Homo sapiens), P01024. Description: ITC. The conditions noted are these: Y4 is O-methyl-Tyr, N-acetyl, C-amide, disulfide C2-C12.

Consider “Ac-ICV(1MeW)QisoDWGAHRCT [4(1MeW)6(isoD)]”, for which the “inhibitory activity (in words)” value in assay [1] (listed as 4(1MeW)6isoD) was “lacked inhibitory activity”; in assay [1] (listed as 6isoD) it was “complete loss of activity”. What is called Kd is the free concentration of one partner at which half of the binding sites on the other are occupied at equilibrium, for simple one-to-one binding. Regarding compstatin 4(5MeW), the equilibrium dissociation constant (Kd) in assay [2] was 120 nM.

B1: compstatin 4MeY (peptide)
chain: Ac-ICV[Tyr(OMe)]QDWGAHRCT-NH2
modifications: disulfide 2-12
SMILES: CC[C@H](C)[C@H](NC(C)=O)C(=O)N[C@H]1CSSC[C@@H](C(=O)N[C@H](C(N)=O)[C@@H](C)O)NC(=O)[C@H](CCCNC(=N)N)NC(=O)[C@H](Cc2c[nH]cn2)NC(=O)[C@H](C)NC(=O)CNC(=O)[C@H](Cc2c[nH]c3ccccc23)NC(=O)[C@H](CC(=O)O)NC(=O)[C@H](CCC(N)=O)NC(=O)[C@H](Cc2ccc(OC)cc2)NC(=O)[C@H](C(C)C)NC1=O
On to B1, for which the Kd in assay [3] was determined as 115 nM.
